Active and inactive are the calls of the source. The rule behind the calls is not given here.

Series [1] concerns Hepatocyte. Put plainly: Induction of myeloid differentiation in mouse primary fetal liver cells expressing C/EBP-alpha p30 assessed as upregulation of Lilrb3 mRNA expression at 20 uM after 3 to 6 days by qRT-PCR analysis. The class given is functional, cell-based. To be noted: time 3-6 day. Put shortly:
(§1)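 Cebpap30/p30 cells in culture with 20 μM compound for the indicated periods. Total RNA (300 ng) reverse transcribed with oligo(dT); SYBR qPCR, quantified by 2−ddCt method; mean ± SD of triplicate experiments, t-test.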
(Quantitative PCR measures a nucleic acid by following its amplification.)

Series [2] concerns Hepatocyte. Put plainly: Induction of myeloid differentiation in mouse primary fetal liver cells expressing C/EBP-alpha p30 assessed as upregulation of Lcn2 mRNA expression at 20 uM after 3 to 6 days by qRT-PCR analysis. The class given is functional, cell-based. The conditions noted are these: time 3-6 day. Put shortly: as §1
Series [3] deals with Cyclin-dependent kinase 4/cyclin D1 (Homo sapiens) (UniProt P11802+P24385). Put plainly: Inhibition of CDK4/cycD1 (unknown origin) assessed as remaining activity at 1 uM relative to control. The class given is protein-complex assay.
Series [4] deals with T1, Alpha-1A adrenergic receptor (Rattus norvegicus) (UniProt P43140).
T1 sequence (whole entry): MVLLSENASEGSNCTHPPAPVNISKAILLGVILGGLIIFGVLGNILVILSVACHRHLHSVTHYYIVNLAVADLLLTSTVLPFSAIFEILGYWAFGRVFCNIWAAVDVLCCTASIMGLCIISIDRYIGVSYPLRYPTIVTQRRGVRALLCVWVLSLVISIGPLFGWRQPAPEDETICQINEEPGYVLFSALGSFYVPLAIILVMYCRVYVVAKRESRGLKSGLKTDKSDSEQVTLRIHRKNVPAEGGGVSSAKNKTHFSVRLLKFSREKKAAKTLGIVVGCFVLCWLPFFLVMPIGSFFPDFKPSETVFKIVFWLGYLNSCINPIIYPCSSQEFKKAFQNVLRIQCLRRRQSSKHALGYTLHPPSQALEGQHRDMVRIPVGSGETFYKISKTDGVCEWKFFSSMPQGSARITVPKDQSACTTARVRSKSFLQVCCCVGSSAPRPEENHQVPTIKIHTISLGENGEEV
Put plainly: Displacement of [3H]prazosin from rat […] brain alpha1 adrenergic receptor assessed as remaining activity at 1 uM after 60 mins by scintillation counting method relative to control. The class given is tissue-based. (Loss of bound radioactivity is the signal in a displacement assay; it reports binding, not function.)

The test system of series [5] is Hepatocyte. Put plainly: Induction of progenitor morphology loss in mouse primary fetal liver cells expressing C/EBP-alpha p30 at 20 uM after 6 days by Cytospin stainig based microscopic analysis. To be noted: time 6.0 day. The class given is functional, cell-based. The method, boiled down:
(§2)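 Cebpap30/p30 cells left untreated or given 20 μM compound for 6 days. Fc receptors blocked with anti-CD16/CD32, then Mac-1 and Gr-1 staining by flow cytometry, with Mac-1/Gr-1 double-positive cells counted at the indicated time points. Cytospins stained with Kwik-Diff for microscopic morphology.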

Series [6] can be described thus: Toxicity in mouse bone marrow cells assessed as reduction in colony formation at 2.5 to 20 uM after 7 day by CFU assay. To be noted: bone marrow cell, 168 h, dose 2.5-20 µM. The class given is cell-based.
For another series, the species on record is Homo sapiens. As to the kind of experiment: Binding affinity against WDR5 S91K mutant (unknown origin) at 50 uM by differential scanning fluorimetry. The method, boiled down: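 Thermal shift of purified recombinant S91K-mutant WDR5 measured by differential scanning fluorimetry, with test compound at 50 μM run alongside a DMSO vehicle control.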
In general terms: In DSF a fluorescence change marks the thermal transition of the protein.

The test system of series [7] is Hepatocyte. Put plainly: Induction of myeloid differentiation in mouse primary fetal liver cells expressing C/EBP-alpha p30 assessed as upregulation of Ccl9 mRNA expression at 20 uM after 3 to 6 days by qRT-PCR analysis. The class given is functional, cell-based. The conditions noted are these: time 3-6 day. The method, boiled down:
as §1

In series [8] the test system is Hepatocyte. As to the kind of experiment: Induction of myeloid differentiation in mouse primary fetal liver cells expressing C/EBP-alpha p30 assessed as upregulation of Mac-1/Gr-1 double positive cells at 20 uM after 6 days by flow cytometry analysis. To be noted: time 6.0 day. The class given is functional, cell-based. The method, boiled down: as §2
In series [9] the test system is Hepatocyte. As to the kind of experiment: Induction of myeloid differentiation in mouse primary fetal liver cells expressing C/EBP-alpha p30 assessed as upregulation of C3ar1 mRNA expression at 20 uM after 3 to 6 days by qRT-PCR analysis. The class given is functional, cell-based. The conditions noted are these: time 3-6 day. Put shortly:
as §1

Series [10] concerns the target CDK9/cyclin T1 (Homo sapiens) (UniProt O60563+P50750). Put plainly: Inhibition of CDK9/CycT1 (unknown origin) assessed as remaining activity at 1 uM relative to control. The class given is protein-complex assay.
The subject of series [11] is Hepatocyte. As to the kind of experiment: Inhibition of colony formation in mouse primary fetal liver cells expressing C/EBP-alpha p30 at 5 to 20 uM after 7 day by colony formation assay. The class given is functional, cell-based. To be noted: dose 5-20 µM. Put shortly: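 Primary Cebpap30/p30 fetal liver cells, maintained in DMEM/10% FCS with SCF, IL-6 and IL-3, plated at 1×10^4 cells in complete methylcellulose (M3434) with compound at the indicated concentrations; colonies scored 7 days later and normalized to DMSO for each genotype; mean ± SD of triplicate experiments.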

The test system of series [12] is Hepatocyte. Put plainly: Induction of myeloid differentiation in mouse primary fetal liver cells expressing C/EBP-alpha p30 assessed as upregulation of Lyz2 mRNA expression at 20 uM after 3 to 6 days by qRT-PCR analysis. The conditions noted are these: time 3-6 day. The class given is functional, cell-based. The method, boiled down: as §1
A short description of series [13]: Antiproliferative activity against human acute myeloid leukemic cells harboring N-terminal CEBPA mutation assessed as vaibility at 5 uM after 72 hrs by cell titer glo luminescent cell viability assay relative to control. The class given is functional, Leukemia cell. The method, boiled down: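 20,000 viable proliferating cells per well in triplicate, exposed to 5 μM compound or 0.05% DMSO for 72 h (3 days); CellTiter-Glo luminescence, normalized to DMSO for each patient sample; mean ± SD.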

For series [14], the target named is Kappa-type opioid receptor (Homo sapiens) (UniProt P41145). Put plainly: Displacement of [3H]U69593 from human kappa receptor assessed as remaining activity at 1 uM after 60 mins by scintillation counting analysis relative to control.
The target in series [15] is Cyclin-dependent kinase 5/CDK5 activator 1 (Homo sapiens) (UniProt Q00535+Q15078). As to the kind of experiment: Inhibition of CDK5/p35 (unknown origin) assessed as remaining activity at 1 uM relative to control. The class given is protein-complex assay.
In another series the test system is K562. As to the kind of experiment: Antiproliferative activity against human K562 cells assessed as reduction in cell viability after 72 hrs by cell TiterGlo luminescent cell viability assay. The class given is functional, cell-based.
The subject of series [16] is Hepatocyte. As to the kind of experiment: Antiproliferative activity against mouse primary fetal liver cells expressing C/EBP-alpha p30 assessed as reduction in cell viability after 72 hrs by cell TiterGlo luminescent cell viability assay. The class given is functional, cell-based.

Chain of Cyclin-dependent kinase 5/CDK5 activator 1 (Homo sapiens) (Q00535 whole entry): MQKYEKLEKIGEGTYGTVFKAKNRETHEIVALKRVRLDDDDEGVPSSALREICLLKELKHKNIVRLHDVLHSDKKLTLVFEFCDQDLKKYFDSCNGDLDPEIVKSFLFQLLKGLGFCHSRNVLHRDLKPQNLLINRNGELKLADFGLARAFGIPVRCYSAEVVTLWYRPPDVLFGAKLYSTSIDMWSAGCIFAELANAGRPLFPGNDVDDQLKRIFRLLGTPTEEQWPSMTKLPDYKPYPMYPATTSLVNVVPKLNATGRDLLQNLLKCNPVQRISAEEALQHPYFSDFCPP
Chain of Cyclin-dependent kinase 5/CDK5 activator 1 (Homo sapiens) (Q15078 99-307 partner limits assumed): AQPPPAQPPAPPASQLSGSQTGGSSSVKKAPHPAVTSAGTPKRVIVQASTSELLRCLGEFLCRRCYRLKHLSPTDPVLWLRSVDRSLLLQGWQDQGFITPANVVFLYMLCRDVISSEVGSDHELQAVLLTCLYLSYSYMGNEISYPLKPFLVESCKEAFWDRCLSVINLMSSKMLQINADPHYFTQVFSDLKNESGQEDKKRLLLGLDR
Chain of Kappa-type opioid receptor (Homo sapiens) (P41145 whole entry): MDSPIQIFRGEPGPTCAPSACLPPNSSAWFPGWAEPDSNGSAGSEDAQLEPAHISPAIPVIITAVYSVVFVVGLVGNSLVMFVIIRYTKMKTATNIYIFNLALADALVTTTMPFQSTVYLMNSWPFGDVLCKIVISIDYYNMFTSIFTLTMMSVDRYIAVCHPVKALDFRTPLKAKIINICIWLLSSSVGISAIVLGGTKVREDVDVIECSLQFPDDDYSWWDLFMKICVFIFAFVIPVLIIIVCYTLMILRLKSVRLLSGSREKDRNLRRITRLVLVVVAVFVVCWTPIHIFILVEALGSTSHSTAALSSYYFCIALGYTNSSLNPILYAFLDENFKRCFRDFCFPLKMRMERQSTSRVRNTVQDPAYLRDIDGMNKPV

Turning to `CN1CCN(c2ccc(-c3cccc(CN4CCOCC4)c3)cc2NC(=O)c2c[nH]c(=O)cc2C(F)(F)F)CC1`, the outcome in the series on Hepatocyte [1], in the series on Hepatocyte [2], in the series with Hepatocyte [5], in the series with Hepatocyte [7], with Hepatocyte [8] and with Hepatocyte [9] was Active. For the same compound, the outcome in the series on Hepatocyte [12] was Active. Besides, the Activity in [3] was 102%; in series [4], 99%; in series [6] it was “Non-Toxic”; in series [10] it was 98%; in [13], 53%; in series [14] it was 102%. Besides, in series [15], the Activity is 102%. Besides, the outcome in the series listed under Homo sapiens was inactive. Further, the inhibition entry in the series with Hepatocyte [11] was “Active”.

For `O=C(Nc1cc(-c2cccc(CN3CCOCC3)c2)ccc1N1CCOCC1)c1c[nH]c(=O)cc1C(F)(F)F`, the outcome in the series with K562 and in the series on Hepatocyte [16] was inactive.

Values taken from ChEMBL document CHEMBL5712888, “Pharmacological targeting of the Wdr5-MLL interaction in C/EBPα N-terminal leukemia” (Nat Chem Biol, 2015).
